Hits are enriched below; roughly 2% of the tested compounds scored in any of these assays.
DAGLB inh – DAGLB lipase inhibitors, primary screen, biochemical, fluorescence, HTS; HEK293T DAGLB membrane lysate, EnzChek fluorogenic substrate; inhibition, % at 5.17 µM; hit rate 0.059% among 340,000; AID 504411, 2011; in the data active = inhibition above about 34%;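 also: 0% = enzyme with vehicle and 100% = wells lacking enzyme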
MT1-MMP act inh – blockers of MT1-MMP proenzyme processing, primary screen, HT1080 RFP-PRO-GFP cells, GFP/RFP fluorescence | Matrix metalloproteinase-14 (Homo sapiens), P50281 | GFP/RFP ratio fluorescence, overnight; percent of plate control window, DMSO zero | GFP/RFP ratio change, % at 20 µM | hit rate 0.061% among 360,000;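 active = GFP/RFP ratio change of at least 30% with cell ATP level not reduced by more than half and red fluorescence within 50% of control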
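Read-out: GFP/RFP fluorescence ratio; Test system: RFP-PRO-GFP reporter HT1080 cells; Compound dosing: single-point 20 µM compound, 1% DMSO; Times: overnight compound exposure at 37 °C.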
VLA-4 inh – inhibition in human VLA-4 binding assay, primary screen, VLA-4 allosteric modulator project, MLPCN library, flow cytometry, VLA-4 expressing cells | inhibition, % (about 7 µM as worked out from the volumes in the protocol) | ligand binding flow cytometry | AID 2557, 2010 | Integrin alpha-4 (Homo sapiens), P13612 | hit rate 0.2% among 330,000; in the data active = inhibition above about 50%
ABCB6 inh 2 – ABCB6 transporter inhibitors, primary screen, K562-ABCB6 cells, flow cytometry, MLPCN library | fluorescence ratio to DMSO, % at 10 µM | AID 602162, 2011 | ATP-binding cassette sub-family B member 6 (Homo sapiens), Q9NP58 | hit rate 0.19% among 360,000 | K562-ABCB6 porphyrin accumulation, 1 h; stronger effect = lower value;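 active = fluorescence ratio to DMSO below 75%, the collection mean minus 3 SD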;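 also: signal is porphyrin accumulated inside mitochondria; 100% equals median channel fluorescence of DMSO control wells; lower ratio means ABCB6 inhibition with less porphyrin fluorescence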
FGF22 binding – binders of human FGF22 protein, primary screen, FGF22 synaptogenesis inhibitor project, biophysical, thermal shift, single point; Fibroblast growth factor 22 (Homo sapiens), Q9HCT0; hit rate 1.5% among 340,000; activity (Tm shift, normalised), % at 9.99 µM; recombinant FGF22 thermal shift, SYPRO orange fluorescence; percent of sucrose octasulfate shift, DMSO zero;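 active = mean Tm shift, scaled 0 neutral to 100 positive control, at about 1.3% or above, every replicate too, limit read from the data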
Target sequence (Q9HCT0 whole entry, looked up): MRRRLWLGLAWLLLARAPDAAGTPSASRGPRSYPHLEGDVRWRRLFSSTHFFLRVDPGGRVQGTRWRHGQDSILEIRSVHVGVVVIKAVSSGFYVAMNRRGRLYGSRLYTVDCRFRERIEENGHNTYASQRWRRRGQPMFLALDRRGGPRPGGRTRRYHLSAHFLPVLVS
Exocytosis inh – LAMP-1 surface exposure blockers, TALL-104 cells – cell-based, flow cytometry, MLPCN library, primary screen | TALL-104 LAMP-1 surface exposure; cells stimulated with thapsigargin and PMA | inhibition, % at 10 µM | hit rate 0.66% among 360,000 | AID 651702, 2012;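 active = inhibition above about 55%, limit read from the data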
* = called active by the depositor; . = no result shown.

SMILES	DAGLB inh	MT1-MMP act inh	VLA-4 inh	ABCB6 inh 2	FGF22 binding	Exocytosis inh
C[C@@H]1CCCCO[C@@H](CN(C)Cc2ccc3c(c2)OCO3)[C@@H](C)CN([C@H](C)CO)C(=O)c2cc(NC(=O)CCCN(C)C)ccc2O1	.	.	.	.	0.0	.
C[C@@H]1CN([C@H](C)CO)C(=O)c2cc(NC(=O)CCN3CCOCC3)ccc2O[C@H]1CN(C)Cc1ccc(C(F)(F)F)cc1	.	.	.	.	0.2	.
CC(=O)c1cn(CC(=O)Nc2cccc(C)c2C)c2ccccc12	-0.6	-4.6	12.0	97.0	42.2	3.2
O=C(CN1CCc2ccccc2C1)Nc1ccc(F)cc1F	-2.6	-0.6	3.5	94.0	43.5*	-0.8
CCCNS(=O)(=O)c1ccc(CCC(=O)NCc2ccc3c(c2)OCO3)cc1	-0.6	-0.6	10.9	106.0	.	0.2
Cc1ccccc1-c1ccccc1N	3.0	3.7	15.9	107.0	44.2*	-0.6
Cc1ccc(CC(=O)Nc2ccncc2)cc1	-2.0	1.9	-8.7	92.0	43.6*	-9.0
CN(c1ccccc1)S(=O)(=O)c1cccc(NC(=O)c2cc(=O)c3ccccc3o2)c1	-1.8	-3.3	7.7	89.0	43.4*	40.1
C[C@@H]1CN([C@@H](C)CO)S(=O)(=O)c2ccc(-c3cccc(C#N)c3)cc2O[C@H]1CN(C)Cc1cccc(F)c1	.	.	.	.	-0.3	.
CC(=O)N(C)C[C@@H]1Oc2ncc(-c3cccc(F)c3)cc2C(=O)N([C@H](C)CO)C[C@@H]1C	.	.	.	.	0.0	.
O=C(NC1CCC1)[C@H]1[C@H](CO)[C@H]2Cn3c(ccc(-c4ccc(F)cc4)c3=O)[C@@H]1N2	.	.	.	.	0.0	.
O=C(C[C@H]1C=C[C@H](NC(=O)c2cccnc2)[C@H](CO)O1)NCc1ccc(Cl)c(Cl)c1	.	.	.	.	-0.2	.
COc1ccc(NC(=O)N[C@H]2CC[C@@H](CCNS(=O)(=O)c3ccccc3F)O[C@H]2CO)cc1	.	.	.	.	0.0	.
CN(C)CC(=O)N1[C@@H](CO)[C@@H](c2ccccc2)C12CN(Cc1cc(F)ccc1F)C2	.	.	.	.	-1.1	.
COc1ccccc1OCc1nnc(SCC(=O)N2CCCC2)o1	1.7	3.3	5.1	96.0	41.5	-12.8
CCOc1ccc(S(=O)(=O)NCCC(=O)OCC(=O)NC(=O)c2cccn2C)cc1	-1.0	-0.4	-4.4	99.0	43.6*	-0.6
C/C(=N\NC(=O)c1ccccc1OCc1ccc(F)cc1)c1ccccn1	-0.9	-0.7	2.4	97.0	-0.2	20.2
COc1ccc(NC(=O)N(C)C[C@H]2OCCCC[C@H](C)Oc3ccc(NS(=O)(=O)c4ccccc4)cc3C(=O)N([C@@H](C)CO)C[C@H]2C)cc1	.	.	.	.	-0.2	.
O=C1OC(c2ccc(O)cc2)(c2ccccc2O)c2ccccc21 (stereo not given)	-0.7	2.6	.	86.0	0.1	-1.3
CCC/C(O)=C1\C(=O)CCCC1=NCCc1c(C)[nH]c2ccc(OC)cc12	0.6	-4.1	1.5	102.0	43.0*	-6.6
COC(=O)c1ccc(/C=N/NC(=O)C(=O)NCc2ccccc2)cc1	-0.4	2.1	24.9	98.0	43.0*	0.7
CCC(=O)N1CCc2cc(Br)cc(S(=O)(=O)N3CCCC(C(=O)NC(C)(C)C)C3)c21 (stereo not given)	-0.5	0.0	-8.3	99.0	42.9*	4.5
COc1ccc(OC)c(-n2c(Cn3c(-c4ccccn4)nc4ccccc43)n[nH]c2=S)c1	0.2	-0.7	-5.6	104.0	44.0*	0.0
Oc1ccc(Cl)cc1Sc1cc(Cl)ccc1O	3.8	2.0	.	81.0	2.3*	2.7
Cc1ccc(S(=O)(=O)/N=C/N(C)C)cc1	-1.1	3.3	0.0	99.0	.	2.5
CCc1ccc(C(=O)COC(=O)[C@@H](NC(N)=O)[C@@H](C)CC)cc1	-1.6	2.8	7.7	96.0	43.2*	2.5
C=CCn1c(=O)c(C(C)=O)cn(N(C)c2ncc(C(F)(F)F)cc2Cl)c1=O	-2.8	3.0	8.7	101.0	43.1*	-2.4
